From ChEMBL document CHEMBL1821619 (Bioorg Med Chem Lett, 2011)

Key:
Histamine H3 receptor [1] = molecular target: Histamine H3 receptor (Homo sapiens, UniProt Q9Y5N1); test: Displacement of [125I]Iodoproxyfan from recombinant human histamine H3 receptor expressed in HEK293 cells after 60 mins; assay type: cell-based
CYP2C9 = CYP2C9 (Homo sapiens, UniProt P11712); test: Inhibition of CYP2C9 at 1 uM; assay type: ADME
In short: (§1)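 Compounds were incubated at 37 ± 0.5 °C with agitation with human recombinant CYP isoforms, isoform-selective fluorescent substrates and an NADPH-generating system.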

CYP3A4 = CYP3A4 (Homo sapiens, UniProt P08684); test: Inhibition of CYP3A4 at 1 uM; assay type: ADME; in short: as §1
CYP2D6 = CYP2D6 (Homo sapiens, UniProt P10635); test: Inhibition of CYP2D6 at 1 uM; assay type: ADME; in short: as §1
Cytochrome P450 3A4 = Cytochrome P450 3A4 (Homo sapiens, UniProt P08684); test: Inhibition of CYP3A4; assay type: ADME; in short: as §1
Mus musculus = test: Inverse agonist activity at histamine H3 receptor in po dosed Swiss mouse assessed as brain N-tele-methylhistamine level measured after 90 mins by enzyme immunoassay; assay type: functional; details: 1.5 h
In short: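 Compounds were given orally to at least 6 male Swiss mice per dose. Brain N-tele-methylhistamine was measured by enzyme immunoassay 90 min after dosing. Intrinsic activity was scaled to ciproxifan as the reference full inverse agonist. ED50 is given as mean ± SEM.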

Histamine H3 receptor [2] = molecular target: Histamine H3 receptor (Mus musculus, UniProt P58406); test: Displacement of [125I]Iodoproxyfan from mouse brain cortex histamine H3 receptor after 60 mins; assay type: tissue-based
In short: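 Competition binding used [125I]-iodoproxyfan against human recombinant H3R and native mouse brain cortex H3R. Ki values are means of at least two experiments run in duplicate or triplicate, reported as mean ± SEM.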

Cytochrome P450 2D6 = Cytochrome P450 2D6 (Homo sapiens, UniProt P10635); test: Inhibition of CYP2D6; assay type: ADME; in short: as §1
Cytochrome P450 2C9 = Cytochrome P450 2C9 (Homo sapiens, UniProt P11712); test: Inhibition of CYP2C9; assay type: ADME; in short: as §1
hERG (KCNH2) [3] = molecular target: T1, hERG (KCNH2) (Homo sapiens, UniProt Q12809); test: Inhibition of human ERG expressed in HEK293 cells at 10 uM by patch clamp assay; assay type: cell-based; details: HEK293 cells expressing human ERG
hERG (KCNH2) [4] = molecular target: T1, hERG (KCNH2); test: Inhibition of human ERG expressed in HEK293 cells at 1 uM by patch clamp assay; assay type: cell-based; details: HEK293 cells expressing human ERG

Histamine H3 receptor (Mus musculus, UniProt P58406), sequence (P58406 whole entry): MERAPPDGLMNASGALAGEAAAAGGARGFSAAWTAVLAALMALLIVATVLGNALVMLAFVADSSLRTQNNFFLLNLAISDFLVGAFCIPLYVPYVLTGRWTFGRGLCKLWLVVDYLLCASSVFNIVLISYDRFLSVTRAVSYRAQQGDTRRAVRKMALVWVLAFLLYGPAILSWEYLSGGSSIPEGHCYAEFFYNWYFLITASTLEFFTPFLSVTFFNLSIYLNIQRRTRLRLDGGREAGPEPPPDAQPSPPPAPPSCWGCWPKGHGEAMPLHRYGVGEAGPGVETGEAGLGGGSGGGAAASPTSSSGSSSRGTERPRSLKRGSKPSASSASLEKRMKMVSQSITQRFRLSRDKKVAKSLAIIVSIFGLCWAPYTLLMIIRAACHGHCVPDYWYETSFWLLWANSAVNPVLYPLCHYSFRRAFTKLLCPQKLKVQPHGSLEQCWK
T1 sequence (Q12809 whole entry): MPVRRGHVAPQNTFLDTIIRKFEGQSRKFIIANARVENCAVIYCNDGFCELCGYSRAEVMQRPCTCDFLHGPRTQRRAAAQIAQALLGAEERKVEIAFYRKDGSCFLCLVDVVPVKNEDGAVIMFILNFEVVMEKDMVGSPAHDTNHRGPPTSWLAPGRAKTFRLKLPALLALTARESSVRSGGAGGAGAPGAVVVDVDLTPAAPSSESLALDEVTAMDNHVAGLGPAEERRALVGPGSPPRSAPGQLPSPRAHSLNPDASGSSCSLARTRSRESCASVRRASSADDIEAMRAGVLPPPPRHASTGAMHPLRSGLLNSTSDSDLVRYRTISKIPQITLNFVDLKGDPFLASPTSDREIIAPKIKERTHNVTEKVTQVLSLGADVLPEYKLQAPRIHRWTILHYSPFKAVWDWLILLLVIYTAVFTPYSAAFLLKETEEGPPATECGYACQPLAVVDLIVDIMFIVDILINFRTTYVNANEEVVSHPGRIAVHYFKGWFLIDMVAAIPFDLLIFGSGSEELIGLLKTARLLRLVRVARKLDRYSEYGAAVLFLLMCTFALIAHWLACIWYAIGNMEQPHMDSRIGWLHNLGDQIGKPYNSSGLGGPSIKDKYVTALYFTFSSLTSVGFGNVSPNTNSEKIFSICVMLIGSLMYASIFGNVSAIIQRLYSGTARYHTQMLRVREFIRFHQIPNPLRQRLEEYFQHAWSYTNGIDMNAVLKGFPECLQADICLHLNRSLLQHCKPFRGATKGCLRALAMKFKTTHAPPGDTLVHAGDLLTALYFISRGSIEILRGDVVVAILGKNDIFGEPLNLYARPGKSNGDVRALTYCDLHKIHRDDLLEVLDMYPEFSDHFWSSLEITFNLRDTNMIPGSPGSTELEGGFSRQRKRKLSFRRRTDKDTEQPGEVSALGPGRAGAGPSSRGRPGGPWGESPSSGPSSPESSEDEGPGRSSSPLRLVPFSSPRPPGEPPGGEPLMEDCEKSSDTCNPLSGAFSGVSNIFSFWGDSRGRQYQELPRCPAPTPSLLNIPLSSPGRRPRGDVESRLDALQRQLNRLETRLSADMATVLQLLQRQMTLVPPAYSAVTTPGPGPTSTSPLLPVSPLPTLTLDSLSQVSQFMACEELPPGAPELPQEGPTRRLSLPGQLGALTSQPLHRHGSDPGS
CYP2D6, sequence (P10635 whole entry): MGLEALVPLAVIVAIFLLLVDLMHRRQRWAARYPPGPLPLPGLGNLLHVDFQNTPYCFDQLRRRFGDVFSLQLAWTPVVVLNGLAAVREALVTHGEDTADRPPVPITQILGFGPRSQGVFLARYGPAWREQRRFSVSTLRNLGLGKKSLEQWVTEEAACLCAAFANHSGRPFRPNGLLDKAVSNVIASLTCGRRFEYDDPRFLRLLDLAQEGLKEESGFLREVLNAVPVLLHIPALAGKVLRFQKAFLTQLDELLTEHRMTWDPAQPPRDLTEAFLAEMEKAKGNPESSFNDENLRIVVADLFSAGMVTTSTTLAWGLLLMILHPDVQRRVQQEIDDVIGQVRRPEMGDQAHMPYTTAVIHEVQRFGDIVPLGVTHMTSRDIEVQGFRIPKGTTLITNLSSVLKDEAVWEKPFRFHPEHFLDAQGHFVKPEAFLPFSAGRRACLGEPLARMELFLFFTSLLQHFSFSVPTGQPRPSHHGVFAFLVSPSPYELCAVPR
Cytochrome P450 2D6, sequence (P10635 whole entry): as above
Cytochrome P450 2C9, sequence (P11712 whole entry): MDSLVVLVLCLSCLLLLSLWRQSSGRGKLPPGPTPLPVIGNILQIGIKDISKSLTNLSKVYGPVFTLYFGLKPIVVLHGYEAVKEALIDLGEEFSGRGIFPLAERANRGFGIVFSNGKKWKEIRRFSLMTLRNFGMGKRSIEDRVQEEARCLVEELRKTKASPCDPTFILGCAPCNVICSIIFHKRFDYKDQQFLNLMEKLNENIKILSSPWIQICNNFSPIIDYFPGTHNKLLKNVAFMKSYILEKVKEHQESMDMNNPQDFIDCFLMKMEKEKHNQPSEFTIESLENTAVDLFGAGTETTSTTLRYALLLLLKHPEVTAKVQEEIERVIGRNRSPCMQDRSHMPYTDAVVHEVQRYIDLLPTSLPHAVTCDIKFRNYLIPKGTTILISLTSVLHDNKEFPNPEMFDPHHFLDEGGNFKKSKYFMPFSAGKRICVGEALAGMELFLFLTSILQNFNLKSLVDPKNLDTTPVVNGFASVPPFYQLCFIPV
CYP2C9, sequence (P11712 whole entry, canonical isoform): as the sequence (P11712 whole entry) above
Histamine H3 receptor (Homo sapiens, UniProt Q9Y5N1), sequence (Q9Y5N1 whole entry): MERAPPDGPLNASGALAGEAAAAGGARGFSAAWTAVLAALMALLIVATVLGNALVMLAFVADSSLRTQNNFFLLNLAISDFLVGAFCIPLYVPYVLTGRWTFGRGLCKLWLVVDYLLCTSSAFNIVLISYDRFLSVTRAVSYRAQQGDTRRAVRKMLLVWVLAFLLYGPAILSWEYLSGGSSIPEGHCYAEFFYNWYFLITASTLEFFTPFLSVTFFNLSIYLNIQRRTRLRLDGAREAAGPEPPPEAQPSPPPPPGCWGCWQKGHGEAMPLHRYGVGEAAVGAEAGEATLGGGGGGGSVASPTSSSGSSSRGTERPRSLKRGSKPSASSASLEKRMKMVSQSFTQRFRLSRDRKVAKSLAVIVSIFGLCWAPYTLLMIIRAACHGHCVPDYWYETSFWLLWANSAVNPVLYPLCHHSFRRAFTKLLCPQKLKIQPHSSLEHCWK
CYP3A4, sequence (P08684 whole entry): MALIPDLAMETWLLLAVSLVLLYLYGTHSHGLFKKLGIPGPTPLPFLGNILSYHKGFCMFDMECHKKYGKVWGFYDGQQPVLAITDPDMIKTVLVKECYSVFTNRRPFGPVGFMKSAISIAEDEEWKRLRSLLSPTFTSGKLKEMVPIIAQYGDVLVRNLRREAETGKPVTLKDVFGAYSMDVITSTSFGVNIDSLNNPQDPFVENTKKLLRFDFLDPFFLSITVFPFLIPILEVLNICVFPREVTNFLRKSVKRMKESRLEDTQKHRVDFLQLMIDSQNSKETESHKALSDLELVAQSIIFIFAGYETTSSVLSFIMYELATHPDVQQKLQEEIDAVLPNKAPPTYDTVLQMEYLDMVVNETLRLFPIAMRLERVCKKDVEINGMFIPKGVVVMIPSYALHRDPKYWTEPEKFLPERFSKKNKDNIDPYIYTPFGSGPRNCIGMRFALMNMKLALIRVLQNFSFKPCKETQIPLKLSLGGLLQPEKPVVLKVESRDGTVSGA
Cytochrome P450 3A4, sequence (P08684 whole entry): as above

Structure (SMILES) | Ki (Histamine H3 receptor [1]) | inhibition at 1 µM (CYP2C9) | inhibition at 1 µM (CYP3A4) | inhibition at 1 µM (CYP2D6) | IC50 (Cytochrome P450 3A4) | ED50 (Mus musculus) | Ki (Histamine H3 receptor [2]) | IC50 (Cytochrome P450 2D6) | IC50 (Cytochrome P450 2C9) | inhibition at 10 µM (hERG (KCNH2) [3]) | inhibition at 1 µM (hERG (KCNH2) [4])
O=C1CCC(c2ccc(OCCCN3CCCCC3)cc2)CC1 | 1.7 nM | 21.4% | 4.1% | 3.8% |  |  |  |  |  |  | 
CN(C)[C@H]1CC[C@@H](c2ccc(OCCCN3CCCCC3)cc2)CC1 |  |  |  |  | 50000 nM | 3.7 mg/kg | 0.28 nM | > 100000 nM | 11300 nM |  | 
CN(C)[C@H]1CC[C@H](c2ccc(OCCCN3CCCCC3)cc2)CC1 |  |  |  |  | 42600 nM | 3.7 mg/kg | 0.52 nM | > 100000 nM | 40700 nM |  | 
c1cc([C@H]2CC[C@@H](N3CCC3)CC2)ccc1OCCCN1CCCCC1 | 0.34 nM |  |  |  |  |  |  |  |  |  | 
c1cc([C@H]2CC[C@H](N3CCC3)CC2)ccc1OCCCN1CCCCC1 | 0.25 nM | -12.1% | 4.2% | 0.8% |  | 2.8 mg/kg | 1.6 nM |  |  | 41% | 
c1cc([C@H]2CC[C@@H](N3CCCC3)CC2)ccc1OCCCN1CCCCC1 | 0.33 nM |  |  |  | 41700 nM |  | 1 nM | > 100000 nM | 22300 nM | 15% | 11%
c1cc([C@H]2CC[C@H](N3CCCC3)CC2)ccc1OCCCN1CCCCC1 | 0.25 nM |  |  |  |  | 3 mg/kg | 0.33 nM | > 100000 nM | 15300 nM | 22% | 14%
c1cc([C@H]2CC[C@H](N3CCCCC3)CC2)ccc1OCCCN1CCCCC1 | 0.64 nM | 33.5% | 5.2% | 1.4% |  | 4.2 mg/kg | 1 nM |  |  |  | 42%
CC1CCN([C@H]2CC[C@@H](c3ccc(OCCCN4CCCCC4)cc3)CC2)CC1 | 0.56 nM | 52.9% | 26.1% | -7.8% |  |  |  |  |  |  | 
CN1CCN([C@H]2CC[C@@H](c3ccc(OCCCN4CCCCC4)cc3)CC2)CC1 | 0.92 nM |  |  |  |  |  |  |  |  |  | 
CN1CCN([C@H]2CC[C@H](c3ccc(OCCCN4CCCCC4)cc3)CC2)CC1 | 0.32 nM | 3.4% | 20.9% | 3.4% |  |  | 2.3 nM |  |  |  | 
c1cc([C@H]2CC[C@@H](N3CCOCC3)CC2)ccc1OCCCN1CCCCC1 | 0.67 nM |  |  |  |  |  |  |  |  |  | 
